Apaf1 inhib: inhibitors of human Apaf-1 apoptosome, primary screen, biochemical, DEVD-Rh110 fluorescence, uHTS; Apoptotic protease-activating factor 1 (Homo sapiens), O14727; inhibition, % at 20 µM; reconstituted apoptosome caspase-3 activity; actives 0.71% (n = 330,000); active means inhibition of at least 40% at 20 µM;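 further: plate controls were DMSO wells for no effect and DEVD-CHO caspase inhibitor wells for full effect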
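Material: reconstituted apoptosome with Apaf-1, cytochrome c, caspase-9, procaspase-3, dATP; medium: pH 7.5 Hepes buffer with CHAPS, BSA, DTT; also added: cytochrome c and DEVD-Rh110 substrate; timing: 30 min plus 50 min, RT; signal: Rh110 fluorescence intensity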
Neddylation inh: inhibitors of cullin neddylation, primary screen, biochemical, TR-FRET, uHTS, NAE and Ubc12. AID 651699, 2012. actives 0.58% (n = 360,000). calls only at 25 µM; in the data active means inhibition above about 36%
FID counter: compounds displacing fluorescent DNA intercalator, primary screen, artefact control for HCV NS3 helicase inhibitor project, biochemical, FID fluorescence; AID 1845, 2009; DNA fluorescent intercalator displacement; inhibition, % at 7.9 µM; actives 0.17% (n = 290,000); in the data active means inhibition above about 37%;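 further: 0% = vehicle and 100% = reference compound; higher means more ethidium bromide displaced from hairpin DNA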
RAD52 anneal inh: RAD52 DNA annealing inhibitors, primary screen, biochemical, FRET, single point, set 2; DNA repair protein RAD52 homolog (Homo sapiens), P43351; recombinant RAD52 DNA annealing, FRET fluorescence; inhibition, % at 18.7 µM; actives 0.46% (n = 360,000);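 active means every replicate showing at least 50% inhibition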
Target sequence (P43351 whole entry, looked up): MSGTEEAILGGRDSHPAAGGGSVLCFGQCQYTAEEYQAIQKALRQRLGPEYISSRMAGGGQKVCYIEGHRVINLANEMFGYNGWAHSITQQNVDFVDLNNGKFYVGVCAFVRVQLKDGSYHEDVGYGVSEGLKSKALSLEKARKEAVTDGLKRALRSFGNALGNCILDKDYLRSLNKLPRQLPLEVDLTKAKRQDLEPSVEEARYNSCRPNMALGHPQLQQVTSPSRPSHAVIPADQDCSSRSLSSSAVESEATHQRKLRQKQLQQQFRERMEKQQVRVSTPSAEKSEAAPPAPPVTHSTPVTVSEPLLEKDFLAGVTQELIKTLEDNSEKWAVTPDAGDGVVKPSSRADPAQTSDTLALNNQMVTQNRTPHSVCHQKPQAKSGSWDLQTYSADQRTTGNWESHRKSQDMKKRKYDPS
UBC13 polyUb: UBC13 polyubiquitin chain formation inhibitors, primary screen, biochemical, TR-FRET, uHTS; AID 485273, 2010; actives 0.47% (n = 330,000); Ubiquitin-conjugating enzyme E2 N (Homo sapiens), P61088; inhibition, % at 20 µM; in the data active means inhibition above about 45%, passing the limit was not always enough
RAD54 inh: inhibitors of human RAD54 branch migration, primary screen, biochemical, fluorescence, single point. DNA repair and recombination protein RAD54-like (Homo sapiens), Q92698. AID 602329, 2012. RAD54 Holliday junction branch migration, FAM/BHQ fluorescence. inhibition, % at 10.4 µM. actives 0.14% (n = 360,000);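 active means mean normalized replicate activity at least 40 and at least half of replicates scoring 40 or more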;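 further: 0% = median of neutral control wells and 100% = median of positive control wells; inhibitors cause a drop in the FAM fluorescence signal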
Starred values were filed as active, the others as inactive; i = inactive; . = no result given; + = active, no number; ! = not confirmed by another sample. Most compounds without a hit are left out; they make up all but 1.6% or so of the library.

SMILES | Apaf1 inhib | Neddylation inh | FID counter | RAD52 anneal inh | UBC13 polyUb | RAD54 inh
CC(Oc1ccccc1)C(=O)N1CCN(c2ccc(N3CCCCC3)nn2)CC1 (stereo not given) | -2 | + | . | -6 | 14 | 6
CO[C@H]1CN(C)C(=O)c2ccc(NC(=O)C3CCC3)cc2OC[C@H](C)N(Cc2ccncc2)C[C@H]1C | . | . | . | -1 | . | -11
COc1cc(O)c2c(c1)oc(=O)c1c3cc(O)c(O)cc3oc21 | . | . | . | 77* | . | .
O=C(C[C@@H]1C[C@H]2c3cc(NS(=O)(=O)c4ccc(F)cc4)ccc3O[C@H]2[C@H](CO)O1)N1CCCCC1 | . | . | . | -16 | . | 11
Cc1ccccc1S(=O)(=O)N1C[C@@H]2[C@H](c3ccccc31)[C@@H](CO)N2C(=O)CC1CC1 | . | . | . | -3 | . | 11
COc1ccc2c3c(n(C)c2c1)[C@@H](CO)NCC31CN(Cc2ccc(-c3ccccn3)cc2)C1 | . | . | . | 96* | . | .
CCc1nc(N2[C@H](CO)[C@H](c3ccccc3-c3ccc(F)cc3)[C@@H]2C#N)sc1C | . | . | . | 60* | . | .
O=C(C[C@@H]1C[C@@H]2c3cc(NC(=O)c4cccnc4)ccc3O[C@@H]2[C@@H](CO)O1)NCC1CC1 | . | . | . | -6 | . | -5
Cc1noc(C)c1NC(=O)N(C)C[C@@H]1Oc2ccc(NC(=O)CCCCCC(=O)Nc3ccccc3N)cc2C(=O)N([C@@H](C)CO)C[C@@H]1C | . | . | . | 1 | . | -2
C[C@H](CO)N1C[C@H](C)[C@@H](CN(C)Cc2ccc(Cl)c(Cl)c2)Oc2ccc(NC(=O)Nc3cccc4ccccc34)cc2CC1=O | . | . | . | 54* | . | -5
O=C(Nc1ccc(Cl)cc1)c1cc(S(=O)(=O)N2CCOCC2)cs1 | 11 | i | -3 | . | 4 | 13
COc1ccc2c3c(n(C)c2c1)[C@@H](CO)NCC31CCN(Cc2cc(-c3ccccc3)on2)CC1 | . | . | . | 59* | . | .
C/C=C/C(=O)Nc1cccc(C2=NOC3(C2)C[C@H](C(N)=O)N(C(=O)c2ccccc2C(=O)c2ccccc2)C3)c1 (stereo not given in full) | 7 | . | . | . | 52* | .
COc1ccc(/C=N/NC(=O)c2[nH]c3ccc(Br)cc3c2-c2ccccc2)c(C(=O)O)c1OC | -11 | i | -27 | -13 | 7 | -21
CCNC(=O)C[C@@H]1CC[C@H]2[C@@H](COC[C@@H](O)CN2Cc2ccncc2)O1 | . | . | . | . | . | 0
CCC(C)NCCOc1ccc(C(C)(C)c2ccccc2)cc1 (stereo not given) | -7 | i | 39* | 17 | 5 | 12
CCOC(=O)N1CCN(C(=O)c2ccc3c(c2)sc2nc(-c4ccccc4)cn23)CC1 | -1 | i | -32 | . | 6 | 8
Cc1cc(=O)oc2cc(NC(=O)C(C)N3C(=O)C4CCCCC4C3=O)ccc12 (stereo not given) | 2 | + | . | -52 | 2 | -3
CC1CCCCN1CCNC(=O)C1CCCN(c2ncnc3c2nc2n3CCCCC2)C1 (stereo not given) | 2 | i | 3 | -26 | 28 | 8
CCCC[n+]1ccn(-c2nc3ccccc3nc2[N-]S(=O)(=O)c2ccc(C)cc2)c1 | 0 | i | -16 | -5 | 9 | 11
CS(=O)(=O)CC(=O)Nc1ccc2nc3n(c(=O)c2c1)CCCCC3 | -10 | i | 4 | -5 | -6 | 8
O=C(c1ccco1)N(CCCN1CCOCC1)c1nc(-c2ccc(Cl)cc2)cs1 | 21 | i | 2 | . | 0 | 2
C[C@H](CO)N1C[C@H](C)[C@@H](CN(C)Cc2ccc3c(c2)OCO3)Oc2ccc(NC(=O)Cc3ccccc3)cc2C1=O | . | . | . | -5 | . | 5
Cc1ccccc1NC(=O)/C=C/c1ccc([N+](=O)[O-])s1 | . | + | 4 | . | . | .
NC(=O)c1ccc[n+]([C@H]2O[C@@H](COP(=O)([O-])OP(=O)(O)OC[C@H]3O[C@@H](n4cnc5c(N)ncnc54)[C@H](O)[C@@H]3O)[C@H](O)[C@@H]2O)c1 | -16 | + | . | . | -9 | -16
Cc1ccc(S(=O)(=O)Nc2ccc3c(c2)C(=O)N([C@@H](C)CO)C[C@H](C)[C@@H](CN(C)C(=O)c2ccccc2)OCCCC[C@H](C)O3)cc1 | . | . | . | 21 | . | -4
C/C=C/c1ccc(C2[C@H]3CNC[C@@H]2N3Cc2cc(-c3ccccc3)on2)cc1 (stereo not given in full) | . | . | . | 52*! | . | .

Screening results from PubChem BioAssay.
